Published values collected from several papers.
Lines come from different studies, so protocols differ. pIC50: −log10 of the molar value.
CYP2C9: Cytochrome P450 2C9 (CYP2C9, Homo sapiens, UniProt P11712)

Structure (SMILES) | target or system | assay | test system | setting | quantity | value
Cc1cc(C)nc(Nc2ncc(C(=O)NCCc3c(C)[nH]c4ccccc34)cn2)c1 |  | metabolic stability | male Sprague-Dawley rat, hepatocytes | 1 µM | half-life | 22 min
Nc1c2c(nc3c1C(c1ccc(Cl)c(Cl)c1)c1ccc(OCC(=O)c4ccc(Cl)cc4)cc1O3)CCCC2 (stereo not shown) | SH-SY5Y | cell growth or viability, MTT |  | 6.3 µM | viability | 71.6%
CCCCCn1nc(C(=O)Nc2cccc3ccccc23)c2ccccc21 |  | metabolic stability | Sprague-Dawley rat, liver microsomes | 1 µM, pH 7.4 | half-life | 1.61 min
CCCCNC(=O)Oc1ccc(OCc2ccccc2)cc1 |  | metabolic stability | male Wistar rat, liver S9 | 1 µM, pH 7.4 | half-life | 7 min
COc1ccc(S(=O)(=O)Oc2ccc3c(c2)Oc2nc4c(c(N)c2C3c2cccc(OC)c2)CCCC4)cc1 (stereo not shown) | SH-SY5Y | cell growth or viability, MTT |  | 100 µM | viability | 48.9%
COc1cc2c(cc1C(=O)Nc1ccc(C(C)(C)C)cc1)CCCCC2 | NHDF | cell growth or viability, ATP luminescence |  | 24 h | CC50 | 148 µM
C[C@]12CC[C@H](n3ccnc3)CC1=CC[C@@H]1[C@@H]2CC[C@]2(C)C(n3cnc4ccccc43)=CC[C@@H]12.Cl.Cl |  |  | male CD-1 mouse, plasma | intravenous, 1 mg/kg | AUC(0-t) | 1870 ng·h/mL
CC[C@@H]1CN2CCc3c([nH]c4cccc(OC)c34)[C@H]2C[C@@H]1/C(=C\OC)C(=O)OC | mouse Hepatocyte | metabolic stability | hepatocytes |  | half-life | 11.2 min
COc1cc2c(cc1NC(=O)c1ccc(C(C)(C)C#N)cc1)CCCCC2 | NHDF | cell growth or viability, ATP luminescence |  | 24 h | CC50 | 3.57 µM
CCC[C@@](N)(CO)CCc1ccc(OCCCCCC(C)C)cc1 | CYP2C9 | enzyme activity, inhibitor |  |  | pIC50 | < 4.30
Nc1c2c(nc3c1C(c1cccc([N+](=O)[O-])c1)c1ccc(OS(=O)(=O)c4ccc(F)cc4)cc1O3)CCCC2 (stereo not shown) | SH-SY5Y | cell growth or viability, MTT |  | 6.3 µM | viability | 63.4%
COC(=O)C1CCN(C(=O)c2ccc(NCc3cnc4nc(N)nc(N)c4n3)cc2)CC1 | CYP2C9 | enzyme activity, inhibitor, luciferase |  | 10 µM | inhibition | -7.15%
CN1CCCCC1Cn1cc(C(=O)c2cc([N+](=O)[O-])ccc2I)c2ccccc21 (racemic) |  | metabolic stability | rat, liver microsomes |  | half-life | 13.7 min
